HCT116 PTEN-null: growth suppression of PTEN-null HCT116, primary screen, cell-based, CellTiter-Glo. 140,000 tested, 1.2% active. viability, % at 10 µM. HCT116 PTEN-null viability, 60 h; active compounds read low;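 active means viability at or below a set limit, 4 SD under the median of all tested compounds, cut at about 3.7% in these data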;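 further: PTEN knockout HCT116 line with beta catenin targeted HCT116 as companion control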
bCat KO growth: primary screen for growth suppressors in beta-catenin knockout HCT116 cells (colon tumor, human). AID 818, 2007. 140,000 tested, 1.5% active. HCT116 beta-catenin knockout viability, CellTiter-Glo, 60 h; active compounds read low. viability, % at 10 µM;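 active means viability at or under a set limit, the compound median less 4 SD, cut at about 6% in these data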;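 further: 0% = Hyamine 1622 control at 20 µM and 100% = untreated cell control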
HUVEC prolif 384: inhibitors of HUVEC proliferation, primary screen, cell-based, 384-well; viability, % at 10 µM (by protocol); AID 648, 2007; CellTiter-Glo luminescence, 72 h; active compounds read low; 86,000 tested, 1.1% active;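 active means viability at or below 30%; inactive means viability above 30%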;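 further: 100% = median luminescence of DMSO-only cell control wells on each plate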
H69AR growth 86K: proliferation blockers of H69AR lung cancer cells, primary screen, cell-based, human, 86K library | viability, % at 10 µM | 85,000 tested, 6% active | H69AR lung tumor viability, ATP luminescence, 72 h; active compounds read low;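 active means viability at or below 40%; inactive means viability above 40%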;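 further: multidrug resistant small cell line overexpressing MRP-1 efflux transporter; 100% = mean luminescence of untreated control wells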
Fibroblast inh: antiproliferative effect on LL 47 fibroblasts – human, LL 47 cells, CellTiter-Glo luminescence, primary screen | LL 47 human lung fibroblast viability, ATP luminescence; active compounds read low | viability, % at 10 µM | 85,000 tested, 1.1% active | AID 719, 2007;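 active means viability at or below 50% in the single dose screen; inactive means viability above 50%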;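 further: compound exposure lasted 72 h before the ATP readout; 100% = median luminescence of untreated cell-only wells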
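Test system: LL 47 human lung fibroblasts / Quantity: 1,150 cells in each well / Medium: IMEM growth medium with 15% fetal bovine serum / Incubation: 72 h compound exposure at 37 °C after overnight plating / Detection: CellTiter-Glo luminescence measuring cellular ATP / Read-out: % viability versus median cells-only luminescence / Benchmarks: cell-only wells, no compound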
Starred values were filed as active, the others as inactive; x = no result shown. The entries come from a sample that favours hits as a whole.

SMILES | HCT116 PTEN-null | bCat KO growth | HUVEC prolif 384 | H69AR growth 86K | Fibroblast inh
CN1CCN(/C=N/C2=C(C#N)C(c3ccccc3)C3=C(CC(C)(C)CC3=O)O2)CC1 (stereo unspecified) | 100.6 | 105.1 | 85.8 | 38.7* | 91.9
Cc1ccc(Nc2cc(C)nn2-c2nc(C)cc(C)n2)cc1 | 27.3 | 20.9 | 80.8 | 13.5* | 89.5
CC1(C)Cc2c(C#N)c(N3CCN(C(=O)c4ccco4)CC3)nc(Cc3ccccc3)c2CO1 | 1.0* | 1.5* | 20.8* | 55.1 | 79.4
COc1ccc(/C=C/C(=O)c2ccc3c(c2)OCCO3)cc1[N+](=O)[O-] | 46.1 | 52.4 | x | x | x
COc1cc(C(=O)Nc2nc(OC)c(-c3ccccc3)c(OC)n2)cc(OC)c1OC | 91.5 | 87.9 | 63.8 | 32.1* | 85.5
CO/N=C/C(=N\Nc1ccc(C)cc1)C(=O)c1ccc(OC)cc1 | 32.4 | 28.2 | 53.6 | 22.1* | 54.9
Cc1ccc(-n2nnc3c(SCC(=O)NCC4CCCO4)ncnc32)cc1 (stereo unspecified) | 62.4 | 62.1 | 86.3 | 86.2 | 96.6
CSc1cc(-c2ccccc2)n(Cc2ccccc2Cl)c(=O)c1C#N | 26.3 | 21.6 | 62.1 | 4.8* | 54.5
Cn1c(=O)[nH]c(=O)c2c1nc(CN1CCN(c3cccc(Cl)c3)CC1)n2CCc1ccccc1 | 73.9 | 79.3 | 72.5 | 2.8* | 85.0
Cc1nc(SCC(=O)Nc2ccc(F)cc2)c2oc3ccccc3c2n1 | 79.5 | 92.1 | 72.5 | 90.6 | 88.8
CCOC(=O)C1C(=O)C=C(c2ccc([N+](=O)[O-])cc2)CC1c1ccccc1 (stereo unspecified) | 73.7 | 77.4 | x | x | x
CN(C)c1ccc(C(=O)n2nnc3ccccc32)cc1 | 104.2 | 94.7 | 80.0 | 84.3 | 99.9
CC(C)(C)c1nc(N2CCN(C(=O)c3ccco3)CC2)c2nnn(Cc3ccccc3)c2n1 | 59.6 | 60.3 | 76.5 | 11.1* | 92.8
Cc1cc([N+](=O)[O-])ccc1N(C)C | 93.3 | 84.5 | x | x | x
CNC(=O)c1cc2c(=O)n3cccc(C)c3nc2n1C | x | x | 79.8 | 74.8 | 89.8
CC(=O)Nc1ccc(NC(=O)c2cc(C)nn2-c2ccccc2)cc1 | 93.7 | 94.8 | 111.4 | 88.7 | 105.3
CN(C)/N=C/C=C1\CC/C(=C\c2ccc(Br)cc2)C1=O | 86.7 | 84.7 | 82.5 | 24.1* | 96.3
COc1ccc(-n2c(N3CCN(C)CC3)nc3sc4c(c3c2=O)CCCCC4)cc1 | 54.3 | 39.5 | 21.7* | 22.4* | 62.5
Cc1nc(-c2ccccc2)nc2[nH]c(-c3ccccc3)cc(=O)c12 | 86.9 | 91.4 | 55.2 | 14.8* | 96.1
COC(=O)Nc1ccc(S(=O)(=O)Nc2cccc3ccccc23)cc1 | 86.3 | 86.6 | 79.8 | 35.5* | x
CCCn1c(NC(=O)c2cccc(S(=O)(=O)N3CCCC3)c2)nc2ccccc21 | 2.0* | 2.9* | 52.2 | 16.6* | 53.0
Cc1nn(-c2ccccc2)c(C)c1/C=C/C(=O)OCC(=O)Nc1ncc(C(F)(F)F)cc1Cl | 94.4 | 86.0 | x | x | x
CC(=O)Nc1ccc(C(=O)CSc2cc(C)c3cccc(C)c3n2)cc1 | 96.1 | 98.8 | x | x | x
O=C(NNC(=O)C1CC2CCC1C2)c1sc2ccccc2c1Cl (stereo unspecified) | 101.8 | 99.5 | x | x | x
FC(F)(F)c1n[nH]c(=S)n1/N=C/c1ccco1 | 107.0 | 84.3 | x | x | x
SMILES | HCT116 PTEN-null | bCat KO growth | HUVEC prolif 384 | H69AR growth 86K | Fibroblast inh
C=CCn1cnc2c(c1=O)c1nc3ccccc3nc1n2/N=C/c1cc(OC)c(OC)c(OC)c1 | 1.4* | 0.8* | 38.9 | 8.9* | 24.4*
COc1ccc(C(CC(=O)c2ccc(O)cc2)S(=O)(=O)c2ccc(C)cc2)cc1 (stereo unspecified) | 6.9 | 6.0* | x | x | x
CC(C)c1nnc(NC(=O)CCS(=O)(=O)c2nc(-c3cccs3)cc(C(F)(F)F)n2)s1 | 53.3 | 50.4 | 16.2* | 1.1* | 84.8
CCOC(=O)NC(NCCc1ccccc1)(C(F)(F)F)C(F)(F)F | 103.9 | 100.7 | 98.0 | 12.2* | 98.1
CCOC(=O)/C(=C\Nc1ccccc1C(F)(F)F)Sc1ncc(C(F)(F)F)cc1Cl | 78.2 | 73.3 | 138.0 | 99.9 | 103.6
CN(CC(CC(=O)Nc1nncs1)c1ccccc1)S(=O)(=O)c1ccc(Br)cc1 (stereo unspecified) | 46.6 | 37.7 | 93.3 | 81.8 | 103.6
CCc1ccc2nc3nc(C)cc(C)c3c(N)c2c1 | 3.2* | 4.0* | x | x | x
O=C(Nc1nnc(C2CC2)s1)c1cc([N+](=O)[O-])ccc1N1CCCCC1 | 74.3 | 79.9 | x | x | x
CC1=NNC(=O)/C1=C\c1cn(-c2ccccc2)nc1-c1ccc(Cl)cc1 | 1.4* | 1.4* | x | x | x
CC(Oc1ccc(Cl)cc1)C(=O)N/N=C/c1ccsc1 (stereo unspecified) | 92.9 | 92.2 | x | x | x
COc1ccc(/C=N/NC(=O)c2nc(Cl)c(Cl)c(N)c2Cl)cc1COc1ccccc1F | 19.7 | 13.2 | x | x | x

Screens (PubChem BioAssay)
